Laboratory results from ChEMBL document CHEMBL2046441, “Synthesis and SAR of 4-aminocyclopentapyrrolidines as N-type Ca²⁺ channel blockers with analgesic activity” (Bioorg Med Chem, 2012).

Columns and labels:
Rattus norvegicus [1] = assay: Cardiovascular toxicity in anesthetized Sprague-Dawley rat assessed as changes in heart rate at 10 mg/kg, iv by hemodynamic function study; assay type: organism-based; design: dose 10 mg/kg, route intravenous; conditions: in vivo
Rattus norvegicus [2] = assay: Analgesic activity in Sprague-Dawley rat acute inflammatory pain model assessed as inhibition of carrageenan-induced thermal hypersensitivity of paw withdrawal latency at 30 mg/kg, ip dosed 30 mins before thermal hypersensitivity assessment; assay type: functional; conditions: route intraperitoneal
In short: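 Male Sprague-Dawley rats (200–350 g) received 3, 10 or 30 mg/kg ip in 10% DMSO/PEG 400, n = 6. Dosing was 30 min before testing, and testing was 2 h after intraplantar carrageenan in the right hind paw. Hargreaves radiant heat on 30 °C glass, 4.50 amp, 20.48 s cutoff; each paw tested 3 times ~5 min apart. PWL is the mean of the two shortest latencies.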

[3] = target: Voltage-gated L-type calcium channel (Rattus norvegicus, UniProt P22002+Q02485+P27732); assay: Inhibition of L-type calcium channel in Sprague-Dawley rat aorta assessed as relaxation of Kcl-induced tissue contraction by aortic ring relaxation assay; assay type: tissue-based
Rattus norvegicus [4] = assay: Cardiovascular toxicity in anesthetized Sprague-Dawley rat assessed as changes in dp/dt rate at 10 mg/kg, iv by hemodynamic function study; assay type: organism-based; design: dose 10 mg/kg, route intravenous; conditions: in vivo
[5] = Inhibition of Voltage-dependent N-type calcium channel in human IMR32 cells by FLIPR based Ca(2+) flux assay; assay type: cell-based, IMR-32
In short: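 IMR32 cells were plated at 120,000/well and grown 48 h at 37 °C, 5% CO₂. Cells were loaded with Calcium 4 dye in HBSS/1 mM HEPES pH 7.4 for 1.5 h at room temperature, with antagonists present for 1 h of loading.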

Rattus norvegicus [6] = assay: Cardiovascular toxicity in anesthetized Sprague-Dawley rat assessed as changes in mean arterial pressure at 10 mg/kg, iv by hemodynamic function study; assay type: organism-based, Artery; design: dose 10 mg/kg, route intravenous; conditions: in vivo
Rattus norvegicus [7] = assay: Analgesic activity in Sprague-Dawley rat osteoarthritis pain model assessed as increase in maximum compressive grip force at 30 mg/kg, ip dosed 30 mins before grip force assessment; assay type: functional; conditions: route intraperitoneal
In short: (§1)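 Male Sprague-Dawley rats (200–350 g) were tested at least 21 days after MIA injection. Dosing was 3, 10 or 30 mg/kg ip in 10% DMSO/PEG 400, 30 min before testing; n = 12 per group. Hindlimb grip force was measured twice ~2 min apart to get CFmax, normalised to body weight. Vehicle group set as 0%, age-matched naive group as 100%.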

[8] = Stability in human liver microsomes assessed as compound remaining measured after 30 mins; assay type: ADME, Microsome; conditions: read-out: Stability
In short: (§2)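 Compound is incubated with human or rat liver microsomes, and percent parent remaining is measured after 30 min.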

[9] = Aqueous solubility of the compound; assay type: physicochemical; conditions: buffer
Rattus norvegicus [10] = assay: Neurotoxicity in Sprague-Dawley rat assessed as induction of rotarod performance deficit at 3 to 30 mg/kg, ip and measured once animals were placed back on rotarod apparatus for 3 consecutive testing trials 30 mins following compound dosing; assay type: toxicity, organism-based; design: dose 3-30 mg/kg, route intraperitoneal; conditions: in vivo, 0.5 h
In short: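 Male rats first receive three training sessions on an accelerating rod, 0–20 rpm over 60 s. Dosing is 3, 10, 30 mg/kg ip in 10% DMSO/PEG400, n = 6 per group. There are 3 consecutive trials at 30 min post-dose, recording fall latency with a 60 s cut-off.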

Rattus norvegicus [11] = assay: Analgesic activity in Sprague-Dawley rat persistent pain model assessed as inhibition of flinching behavior at 10 mg/kg, ip dosed 30 mins before formalin challenge measured for 20 mins following formalin challenge
[12] = Therapeutic index, ratio of cardiovascular effect in Sprague-Dawley rat at 10 mg/kg, iv to EC50 for analgesic activity in ip dosed Sprague-Dawley rat osteoarthritis pain model; assay type: organism-based; design: dose 10 mg/kg, route intravenous; conditions: in vivo, read-out: TI
[13] = target: Voltage-dependent N-type calcium channel subunit alpha-1B (Rattus norvegicus, UniProt Q02294); assay: Inhibition of rat Cav2.2 expressed in HEK293 cells under inactivating depolarizing conditions at holding potential of -80 to -95 mV and stepped to 0 mV once every 5 seconds by whole cell patch clamp assay
Voltage-dependent N-type calcium channel subunit alpha-1B, sequence (Q02294 whole entry): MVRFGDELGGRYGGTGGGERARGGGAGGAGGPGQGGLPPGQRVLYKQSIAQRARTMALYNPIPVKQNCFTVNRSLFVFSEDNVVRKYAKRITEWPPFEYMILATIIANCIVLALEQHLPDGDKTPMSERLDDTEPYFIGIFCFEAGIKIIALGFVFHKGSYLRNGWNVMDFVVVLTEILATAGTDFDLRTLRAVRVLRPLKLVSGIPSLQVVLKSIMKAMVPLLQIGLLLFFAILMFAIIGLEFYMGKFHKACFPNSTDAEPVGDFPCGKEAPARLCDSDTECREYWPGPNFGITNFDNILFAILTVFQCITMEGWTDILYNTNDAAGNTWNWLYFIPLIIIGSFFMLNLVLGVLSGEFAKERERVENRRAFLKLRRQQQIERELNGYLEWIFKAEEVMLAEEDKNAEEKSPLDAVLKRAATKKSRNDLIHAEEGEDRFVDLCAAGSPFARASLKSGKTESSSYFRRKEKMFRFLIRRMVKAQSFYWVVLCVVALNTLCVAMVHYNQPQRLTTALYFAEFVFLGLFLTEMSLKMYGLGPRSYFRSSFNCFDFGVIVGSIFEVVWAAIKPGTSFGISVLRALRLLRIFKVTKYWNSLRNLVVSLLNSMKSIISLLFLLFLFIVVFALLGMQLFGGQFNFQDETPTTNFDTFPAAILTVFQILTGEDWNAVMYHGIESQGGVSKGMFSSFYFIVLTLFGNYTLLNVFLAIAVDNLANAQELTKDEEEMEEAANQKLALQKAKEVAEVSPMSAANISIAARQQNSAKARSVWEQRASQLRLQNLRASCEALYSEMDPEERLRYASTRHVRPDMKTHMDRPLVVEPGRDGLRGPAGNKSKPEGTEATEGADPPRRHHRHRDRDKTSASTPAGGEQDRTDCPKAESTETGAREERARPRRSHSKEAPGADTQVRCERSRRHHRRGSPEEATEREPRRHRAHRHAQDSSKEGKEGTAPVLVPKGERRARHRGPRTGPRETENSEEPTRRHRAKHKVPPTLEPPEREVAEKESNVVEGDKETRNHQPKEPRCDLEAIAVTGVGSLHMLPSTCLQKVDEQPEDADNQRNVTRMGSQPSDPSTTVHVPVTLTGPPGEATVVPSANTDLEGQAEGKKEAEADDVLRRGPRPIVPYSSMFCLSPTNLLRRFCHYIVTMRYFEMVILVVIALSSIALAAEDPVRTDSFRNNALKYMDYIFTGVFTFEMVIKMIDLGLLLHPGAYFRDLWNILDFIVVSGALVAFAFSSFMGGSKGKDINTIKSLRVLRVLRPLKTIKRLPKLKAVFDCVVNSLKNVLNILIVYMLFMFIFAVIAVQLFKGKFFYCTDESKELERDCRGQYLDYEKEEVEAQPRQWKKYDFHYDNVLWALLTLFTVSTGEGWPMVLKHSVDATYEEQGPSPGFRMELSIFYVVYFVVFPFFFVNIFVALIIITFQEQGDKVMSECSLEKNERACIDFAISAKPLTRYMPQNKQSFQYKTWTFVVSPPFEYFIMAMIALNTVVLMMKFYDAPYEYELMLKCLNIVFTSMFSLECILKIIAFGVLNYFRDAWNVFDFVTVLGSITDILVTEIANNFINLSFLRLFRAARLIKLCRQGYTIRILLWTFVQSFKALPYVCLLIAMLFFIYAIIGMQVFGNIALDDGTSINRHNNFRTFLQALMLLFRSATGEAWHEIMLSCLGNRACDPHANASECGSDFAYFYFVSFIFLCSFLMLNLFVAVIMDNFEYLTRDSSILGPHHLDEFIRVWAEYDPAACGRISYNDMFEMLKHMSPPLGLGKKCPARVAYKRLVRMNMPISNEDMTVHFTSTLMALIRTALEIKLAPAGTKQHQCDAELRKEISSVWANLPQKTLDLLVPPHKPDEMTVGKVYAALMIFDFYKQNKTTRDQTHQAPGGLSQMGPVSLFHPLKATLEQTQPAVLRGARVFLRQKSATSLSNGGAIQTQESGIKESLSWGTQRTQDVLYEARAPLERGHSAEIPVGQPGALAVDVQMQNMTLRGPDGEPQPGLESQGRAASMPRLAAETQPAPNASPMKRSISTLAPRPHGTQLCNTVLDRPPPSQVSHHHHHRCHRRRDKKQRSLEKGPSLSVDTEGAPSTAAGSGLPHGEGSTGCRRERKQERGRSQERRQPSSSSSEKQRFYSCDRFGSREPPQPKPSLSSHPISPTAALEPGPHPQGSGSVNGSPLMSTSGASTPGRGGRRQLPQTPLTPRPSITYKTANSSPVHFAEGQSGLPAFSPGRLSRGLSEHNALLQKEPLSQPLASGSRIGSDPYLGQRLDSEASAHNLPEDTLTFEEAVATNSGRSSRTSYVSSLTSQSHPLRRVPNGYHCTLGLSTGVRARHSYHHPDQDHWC

[14] = Protein binding in plasma; assay type: ADME, cell-free; conditions: read-out: PPB
Rattus norvegicus [15] = assay: Analgesic activity in ip dosed Sprague-Dawley rat osteoarthritis pain model assessed as increase in maximum compressive grip force dosed 30 mins before grip force assessment; assay type: functional, organism-based; in short: as §1
Rattus norvegicus [16] = assay: Analgesic activity in Sprague-Dawley rat persistent pain model assessed as inhibition of flinching behavior at 30 mg/kg, ip dosed 30 mins before formalin challenge measured for 20 mins following formalin challenge; assay type: functional; conditions: route intraperitoneal
In short: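 Male Sprague-Dawley rats (200–350 g) were dosed ip in 10% DMSO/PEG 400 (3, 10, 30 mg/kg; n = 6) 30 min before formalin. They then received 50 µl of 5% formalin s.c. into the dorsal right hind paw. Flinches of the injected paw were counted 30–50 min after injection (phase II), sampling one 60 s period per 5 min interval.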

[17] = Stability in rat liver microsomes assessed as compound remaining measured after 30 mins; assay type: ADME, Microsome; conditions: read-out: Stability; in short: as §2
[18] = Bioavailability in ip dosed Sprague-Dawley rat; assay type: ADME, organism-based; conditions: in vivo
[19] = Inhibition of L-type calcium channel in mouse ND7/23 cells by FLIPR based Ca(2+) flux assay; assay type: cell-based
In short: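 ND7/23 cells were grown in DMEM with 10% heat-inactivated FBS and seeded at 5.0 × 10⁴ cells/well. After 24 h at 37 °C, 5% CO₂, cells were loaded with calcium dye in HBSS/20 mM HEPES pH 7.4 for 1.5 h at room temperature. Compounds were added for 3 min, then channels were activated with HBSS containing 50 mM KCl/2.5 mM CaCl₂.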

[20] = target: Voltage-dependent N-type calcium channel subunit alpha-1B (Rattus norvegicus) (UniProt Q02294); conditions: HEK293, 0.3 uM
Voltage-dependent N-type calcium channel subunit alpha-1B (Rattus norvegicus), sequence (Q02294 whole entry, looked up): as the sequence (Q02294 whole entry) above

Rattus norvegicus [21] = assay: Analgesic activity in ip dosed Sprague-Dawley rat acute inflammatory pain model assessed as reduction in carrageenan-induced thermal hypersensitivity of paw withdrawal latency dosed 30 mins before thermal hypersensitivity assessment; assay type: functional, organism-based
In short: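 Male rats 200–350 g; 10% DMSO/PEG400 vehicle; doses 3, 10, 30 mg/kg ip, n = 6. Carrageenan is injected into the plantar surface of the right hind paw. After 2 h, a Hargreaves radiant heat stimulus is applied on 30 °C glass, with cut-off 20.48 s. Both paws are tested in 3 trials about 5 min apart. Latency is taken as the mean of the two shortest readings.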

[22] = target: Voltage-dependent N-type calcium channel subunit alpha-1B (Rattus norvegicus) (UniProt Q02294); conditions: HEK293, 0.3 uM; remark: listed apart in the source
[23] = Homo sapiens, IMR-32, read-out: pIC50 (converted)
[24] = Homo sapiens, IMR-32, read-out: IC50

Row | SMILES | IC50 [5, 23] [nM] | IC50 ([19]; read-out: IC50) [nM] | IC50 [5, 24] [nM] | IC50 ([19]; read-out: pIC50 (converted)) [nM] | also measured
1 | O=C(N[C@H]1CC[C@H]2CN(Cc3cccc(C(F)(F)F)c3)C[C@H]21)C(C1CCCCC1)C1CCCCC1 [listing 1 of 2 here] | 468 |  |  |  | Activity (Rattus norvegicus [1]): Non-toxic; Emax at 30 mg/kg (Rattus norvegicus [2]): 67%; EC50 [3]: 46000 nM; inhibition (INH) ([3]; rat): Dose-dependent effect; Activity (Rattus norvegicus [4]): Non-toxic; IC50 ([5]; imr-32, read-out: IC50): 460 nM; Activity (Rattus norvegicus [6]): Non-toxic; Emax at 30 mg/kg (Rattus norvegicus [7]): 87%; remaining at 0.5 h [8]: < 5%; solubility [9]: < 3 µM; Activity (Rattus norvegicus [10]): Non-toxic; inhibition in vivo at 10 mg/kg (Rattus norvegicus [11]): 51%; selectivity ratio [12]: > 15; IC50 [13]: 41 nM; fraction unbound [14]: < 0.01; EC50 (Rattus norvegicus [15]): 2000 nM; inhibition in vivo at 30 mg/kg (Rattus norvegicus [16]): 51%; remaining at 0.5 h [17]: < 5%; bioavailability [18]: 41%
2 | O=C(N[C@H]1CC[C@H]2CN(Cc3ccccc3)C[C@H]21)C(C1CCCCC1)C1CCCCC1 |  |  |  |  | pIC50 ([5]; imr-32): 4.78; IC50 ([5]; imr-32, read-out: IC50): 16500 nM
3 | O=C(N[C@H]1CC[C@H]2CN(Cc3ccccc3F)C[C@H]21)C(C1CCCCC1)C1CCCCC1 | 1120 | > 30000 | 1120 |  | 
4 | O=C(N[C@H]1CC[C@H]2CN(Cc3cccc(F)c3)C[C@H]21)C(C1CCCCC1)C1CCCCC1 | 977 | > 30000 | 990 |  | 
5 | O=C(N[C@H]1CC[C@H]2CN(Cc3ccc(F)cc3)C[C@H]21)C(C1CCCCC1)C1CCCCC1 | 741 | 22900 | 740 | 22900 | 
6 | O=C(N[C@H]1CC[C@H]2CN(Cc3ccccc3C(F)(F)F)C[C@H]21)C(C1CCCCC1)C1CCCCC1 | 2450 | > 30000 | 2430 |  | 
7 | O=C(N[C@H]1CC[C@H]2CN(Cc3cccc(OC(F)(F)F)c3)C[C@H]21)C(C1CCCCC1)C1CCCCC1 | 417 | > 30000 | 510 |  | 
8 | Cc1cccc(CN2C[C@@H]3CC[C@H](NC(=O)C(C4CCCCC4)C4CCCCC4)[C@@H]3C2)c1 | 851 | 22300 | 860 | 22400 | 
9 | O=C(N[C@@H]1CC[C@@H]2CN(Cc3cccc(C(F)(F)F)c3)C[C@@H]21)C(C1CCCCC1)C1CCCCC1 |  | > 30000 | 1400 |  | 
10 | O=C(N[C@H]1CC[C@H]2CN(Cc3cccc(C(F)(F)F)c3)C[C@H]21)C(C1CCCCC1)C1CCCCC1 [listing 2 of 2 here] |  |  |  |  | inhibition [20]: 49%; Activity (Rattus norvegicus [15]): Dose-dependent effect; Activity (Rattus norvegicus [21]): Dose-dependent effect; inhibition [22]: 77%
11 | O=C(N[C@@H]1CC[C@@H]2CN(Cc3ccccc3)C[C@@H]21)C(c1ccccc1)C1CCCCC1 (mixture of isomers) | 1070 | > 30000 | 1060 |  | 
12 | CC(C)C(C(=O)N[C@@H]1CC[C@@H]2CN(Cc3ccccc3)C[C@@H]21)c1ccccc1 (mixture of isomers) | 1480 | 7210 | 1460 | 7240 | 
13 | CC(C)C(C(=O)N[C@H]1CC[C@H]2CN(Cc3cccc(C(F)(F)F)c3)C[C@H]21)c1ccccc1 (mixture of isomers) | 355 | 5000 | 360 | 5010 | 
14 | O=C(N[C@H]1CC[C@H]2CN(Cc3ccccc3)C[C@H]21)C1(c2ccccc2)CCCC1 (racemic) | 1950 | 4840 | 1930 | 4790 | 
15 | CCC(CC)C(=O)N[C@H]1CC[C@H]2CN(Cc3cccc(C(F)(F)F)c3)C[C@H]21 (racemic) | 2090 | 19000 | 2070 | 19100 | 
16 | O=C(N[C@H]1CC[C@H]2CN(Cc3cccc(C(F)(F)F)c3)C[C@H]21)C1CCCCC1 (racemic) | 1260 | 16100 | 1260 | 16200 | 
17 | O=C(N[C@H]1CC[C@H]2CN(Cc3cccc(C(F)(F)F)c3)C[C@H]21)C1CCCCCC1 (racemic) | 562 | 9300 | 560 | 13800 | 
18 | O=C(N[C@H]1CC[C@H]2CN(Cc3cccc(C(F)(F)F)c3)C[C@H]21)C(c1ccccc1)c1ccccc1 (racemic) | 661 | 6300 | 670 | 6310 | 
19 | O=C(N[C@H]1CC[C@H]2CN(Cc3cccc(C(F)(F)F)c3)C[C@H]21)C(C1CCCCC1)C1CCCCC1 (relative stereo) |  | > 30000 |  |  | pIC50 ([5]; imr-32): 5.97; IC50 ([5]; imr-32, read-out: IC50): 1070 nM
20 | O=C(N[C@H]1CC[C@H]2CN(Cc3ccccc3)C[C@H]21)C(C1CCCCC1)C1CCCCC1 (relative stereo) |  | > 30000 |  |  | pIC50 ([5]; imr-32): 5.33; IC50 ([5]; imr-32, read-out: IC50): 4670 nM
21 | O=C(N[C@H]1CC[C@H]2CN(Cc3ccccc3)C[C@H]21)C(c1ccccc1)C1CCCC1 (relative stereo) | 933 | 5150 | 920 | 5130 | 
22 | O=C(N[C@H]1CC[C@H]2CN(Cc3ccccc3)C[C@H]21)C1(c2ccccc2)CCCCC1 (relative stereo) | 1020 | 5560 | 1040 | 5620 | 
23 | CCCC(CCC)C(=O)N[C@H]1CC[C@H]2CN(Cc3cccc(C(F)(F)F)c3)C[C@H]21 (relative stereo) | 955 | 20100 | 950 | 20400 | 
24 | O=C(N[C@H]1CC[C@H]2CN(Cc3cccc(C(F)(F)F)c3)C[C@H]21)C1CCCC1 (relative stereo) | 2290 | 12800 | 2310 | 12900 | 
25 | O=C(N[C@H]1CC[C@H]2CN(Cc3cccc(C(F)(F)F)c3)C[C@H]21)C(c1ccc(F)cc1)c1ccc(F)cc1 (relative stereo) | 646 | 7100 | 640 | 7080 | 
